Results on seven molecules are retold here after ChEMBL document CHEMBL1150405, “Structure-activity study of endomorphin-2 analogs with C-terminal modifications by NMR spectroscopy and molecular modeling” (Bioorg Med Chem, 2008).

One assay is filed under the species Rattus norvegicus. Put plainly: Selectivity ratio of Ki for delta opioid receptor to Ki for mu opioid receptor in rat brain membrane. It is filed as cell membranes.
The target of a further assay is Mu-type opioid receptor (Rattus norvegicus, UniProt P33535). Put plainly: Displacement of [3H]DAMGO from mu opioid receptor in rat brain membrane. In kind it is cell membranes. The gist of the method: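 Wistar rat brain membranes (cerebellum removed) in 50 mM Tris–HCl, pH 7.4. [³H]DAMGO at 0.5 nM with varying peptide concentrations for 1 h at 25 °C in a rotating incubator. Stopped by vacuum filtration through GF/C filters, washed three times with ice-cold buffer, then scintillation counted. Nonspecific binding taken with naloxone. Duplicates, repeated at least three times; Ki derived.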

Assay [1] deals with Delta-type opioid receptor (Mus musculus, UniProt P32300). The assay is described as follows: Agonist activity at delta opioid receptor in mouse vas deferens assessed as inhibition of electrically-stimulated contraction. In kind it is functional, tissue-based. The gist of the method: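 Mouse vas deferens held at 36 °C in aerated (95% O₂/5% CO₂) Krebs–Henseleit, 10-ml bath. Pulse pairs (1-ms width, 100 ms apart, 9 V/cm supramaximal) repeated every 10 s; isometric twitch recording.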

Assay [2] deals with Delta-type opioid receptor (Rattus norvegicus, UniProt P33533). The assay is described as follows: Displacement of [3H]DPDPE from delta opioid receptor in rat brain membrane. It is filed as cell membranes. In a few lines: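 Wistar rat brain membranes (cerebellum removed) in 50 mM Tris–HCl, pH 7.4. [³H]DPDPE at 1 nM with varying peptide concentrations for 3 h at 25 °C in a rotating incubator. GF/C vacuum filtration, three ice-cold buffer washes, scintillation counting. Naloxone defined nonspecific binding. Duplicates, repeated at least three times; Ki calculated.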

Assay [3] can be described thus: Selectivity ratio of IC50 for guinea pig ileum to IC50 for mouse vas deferens assay. In kind it is tissue-based.
For another assay, the target named is Mu-opioid receptor (Cavia porcellus, UniProt Q8CGM4). Put plainly: Agonist activity at mu opioid receptor in guinea pig ileum assessed as inhibition of electrically-stimulated contraction. In kind it is functional, tissue-based. In a few lines:
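Guinea pig ileum in a 10-ml bath of Krebs–Henseleit solution at 37 °C, aerated with 95% O₂/5% CO₂. Twitches evoked by 0.1-Hz, 50-V, 0.5-ms rectangular pulses; isometric recording. […] Arithmetic mean of five to eight measurements.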

Delta-type opioid receptor (Mus musculus, UniProt P32300), sequence (P32300 whole entry): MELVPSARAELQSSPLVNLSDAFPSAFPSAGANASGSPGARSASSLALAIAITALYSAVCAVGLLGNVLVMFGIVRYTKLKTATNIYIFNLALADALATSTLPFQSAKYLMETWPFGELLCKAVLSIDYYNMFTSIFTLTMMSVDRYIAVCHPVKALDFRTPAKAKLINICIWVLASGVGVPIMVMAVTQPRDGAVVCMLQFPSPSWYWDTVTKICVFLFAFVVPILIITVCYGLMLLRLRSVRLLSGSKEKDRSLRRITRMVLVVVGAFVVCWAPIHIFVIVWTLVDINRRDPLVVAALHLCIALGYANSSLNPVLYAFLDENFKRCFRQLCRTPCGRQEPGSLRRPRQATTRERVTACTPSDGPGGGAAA
Mu-type opioid receptor, sequence (P33535 whole entry): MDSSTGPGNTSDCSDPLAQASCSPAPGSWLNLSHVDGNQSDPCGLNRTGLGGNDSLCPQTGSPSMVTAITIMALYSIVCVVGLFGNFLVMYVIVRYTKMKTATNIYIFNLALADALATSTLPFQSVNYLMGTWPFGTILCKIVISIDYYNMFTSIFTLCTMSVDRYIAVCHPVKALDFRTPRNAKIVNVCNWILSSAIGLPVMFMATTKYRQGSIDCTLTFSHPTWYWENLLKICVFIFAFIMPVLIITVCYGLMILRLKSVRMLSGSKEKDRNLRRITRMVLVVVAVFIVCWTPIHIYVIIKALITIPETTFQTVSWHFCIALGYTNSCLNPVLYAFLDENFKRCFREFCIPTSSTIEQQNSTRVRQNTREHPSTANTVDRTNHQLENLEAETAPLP
Mu-opioid receptor, sequence (Q8CGM4 whole entry): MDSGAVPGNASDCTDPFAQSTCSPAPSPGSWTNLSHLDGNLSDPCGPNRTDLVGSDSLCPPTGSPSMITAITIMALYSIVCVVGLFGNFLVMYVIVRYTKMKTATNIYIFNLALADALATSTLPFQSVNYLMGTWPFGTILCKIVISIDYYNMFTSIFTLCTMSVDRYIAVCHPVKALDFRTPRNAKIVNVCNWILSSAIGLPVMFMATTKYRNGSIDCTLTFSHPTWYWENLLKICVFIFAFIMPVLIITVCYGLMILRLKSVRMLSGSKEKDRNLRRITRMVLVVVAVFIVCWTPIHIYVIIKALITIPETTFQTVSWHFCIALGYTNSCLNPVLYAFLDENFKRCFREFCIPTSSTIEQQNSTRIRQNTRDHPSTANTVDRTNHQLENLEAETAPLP
Delta-type opioid receptor (Rattus norvegicus, UniProt P33533), sequence (P33533 whole entry): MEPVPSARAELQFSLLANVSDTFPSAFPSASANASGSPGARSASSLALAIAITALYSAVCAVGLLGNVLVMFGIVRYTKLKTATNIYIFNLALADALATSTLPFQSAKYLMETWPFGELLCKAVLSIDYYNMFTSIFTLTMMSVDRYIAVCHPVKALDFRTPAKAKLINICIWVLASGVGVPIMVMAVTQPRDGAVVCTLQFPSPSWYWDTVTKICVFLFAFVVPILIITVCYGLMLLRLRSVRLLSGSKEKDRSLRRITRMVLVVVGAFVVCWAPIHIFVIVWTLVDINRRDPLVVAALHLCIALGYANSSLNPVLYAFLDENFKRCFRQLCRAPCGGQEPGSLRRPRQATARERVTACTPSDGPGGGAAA

For `CC(C)(C)OC(=O)[C@H](Cc1ccccc1)NC(=O)[C@H](Cc1ccccc1)NC(=O)[C@@H]1CCCN1C(=O)[C@@H](N)Cc1ccc(O)cc1`, the Ratio Ki in the assay listed under Rattus norvegicus was 4.9. Further, the inhibition constant (Ki) on Mu-type opioid receptor worked out at 0.0503 µM; in assay [2], 0.247 µM. For the same molecule, the concentration for half-maximal inhibition (IC50) in assay [1] was determined as 0.0741 µM; at Mu-opioid receptor, 3 µM. Moreover, in assay [3], the IC50 ratio (guinea pig ileum / mouse vas deferens) turned out to be 40.5.
In the case of `N[C@@H](Cc1ccc(O)cc1)C(=O)N1CCC[C@H]1C(=O)N[C@@H](Cc1ccccc1)C(=O)N[C@H](CO)Cc1ccccc1`, the Ratio Ki in the assay listed under Rattus norvegicus was above 1580. Further, the Ki was 0.00634 µM on Mu-type opioid receptor and above 10 µM in assay [2]. The IC50 was 0.0292 µM in assay [1] and 0.0293 µM on Mu-opioid receptor. Further, the IC50 ratio (guinea pig ileum / mouse vas deferens) in assay [3] came to 1.
Turning to `COC(=O)[C@H](Cc1ccccc1)NC(=O)[C@H](Cc1ccccc1)NC(=O)[C@@H]1CCCN1C(=O)[C@@H](N)Cc1ccc(O)cc1`, in the assay listed under Rattus norvegicus, the Ratio Ki was above 1100. Moreover, the inhibition constant (Ki) at Mu-type opioid receptor is 0.00907 µM; in assay [2] it was above 10 µM. Further, the IC50 ratio (guinea pig ileum / mouse vas deferens) in assay [3] came to 1.1. In addition, the half-inhibitory concentration (IC50) on Mu-opioid receptor is 0.0421 µM.
Take `CNC(=O)[C@H](Cc1ccccc1)NC(=O)[C@H](Cc1ccccc1)NC(=O)[C@@H]1CCCN1C(=O)[C@@H](N)Cc1ccc(O)cc1`: the Ratio Ki in the assay listed under Rattus norvegicus was 290. Also, the inhibitory constant (Ki) on Mu-type opioid receptor turned out to be 0.0292 µM; in assay [2], 8.47 µM. In addition, the IC50 came to 0.0546 µM in assay [1] and 0.136 µM at Mu-opioid receptor. In assay [3], the IC50 ratio (guinea pig ileum / mouse vas deferens) was determined as 2.5.
In the case of `CCOC(=O)[C@H](Cc1ccccc1)NC(=O)[C@H](Cc1ccccc1)NC(=O)[C@@H]1CCCN1C(=O)[C@@H](N)Cc1ccc(O)cc1`, the Ratio Ki in the assay filed under Rattus norvegicus was 196. The Ki is 0.015 µM on Mu-type opioid receptor and 2.94 µM in assay [2]. Moreover, the IC50 in assay [1] was 0.0638 µM; on Mu-opioid receptor it was 0.0644 µM. Also, the IC50 ratio (guinea pig ileum / mouse vas deferens) in assay [3] is 1.
Take `CN(C)C(=O)[C@H](Cc1ccccc1)NC(=O)[C@H](Cc1ccccc1)NC(=O)[C@@H]1CCCN1C(=O)[C@@H](N)Cc1ccc(O)cc1`: in the assay filed under Rattus norvegicus, the Ratio Ki was above 36.7. Moreover, the Ki on Mu-type opioid receptor is 0.273 µM; in assay [2] it was above 10 µM. The IC50 in assay [1] is 2.72 µM; on Mu-opioid receptor, 1.81 µM. Moreover, the IC50 ratio (guinea pig ileum / mouse vas deferens) in assay [3] was found to be 0.66.
As to `NNC(=O)[C@H](Cc1ccccc1)NC(=O)[C@H](Cc1ccccc1)NC(=O)[C@@H]1CCCN1C(=O)[C@@H](N)Cc1ccc(O)cc1`, in the assay filed under Rattus norvegicus, the Ratio Ki was above 1070. For the same molecule, the inhibitory constant (Ki) is 0.00935 µM at Mu-type opioid receptor and above 10 µM in assay [2]. Moreover, the IC50 ratio (guinea pig ileum / mouse vas deferens) in assay [3] is 0.71. In addition, the IC50 at Mu-opioid receptor came out at 0.132 µM.
